Rows were chosen to be rich in hits. Some 1.2% of all compounds tested hit in one or more screens of this group.
ARNT-TACC3 inh – disruptors of human ARNT/TACC3 interaction | AID 623870 | AlphaScreen His-ARNT PAS-B/GST-TACC3 binding, luminescence; TACC3 fragment carries E629A point mutation | inhibition, % at 9.99 µM | actives 0.66% (n = 390,000) | Q9Y6A5;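 active means mean inhibition of replicates at least 50% and at least half of replicates each reaching 50%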
CAL PDZ FP-1 – CAL PDZ (human) peptide binding inhibition | Q9HD26 | purified CAL PDZ, TMR-peptide fluorescence polarization, 1 h | inhibition, % at 24.9 µM | actives 0.92% (n = 300,000);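 active means mean inhibition of at least 30% with at least half of replicates also reaching 30%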
CAL PDZ FP-2 – blocks peptide binding to human CAL PDZ domain | Q9HD26 | purified CAL PDZ, TMR-peptide fluorescence polarization, 1 h | inhibition, % at 20 µM | actives 0.02% (n = 330,000) | AID 504414;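 active means highest replicate inhibition of at least 40%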
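Test system: tagged CAL PDZ domain / Buffer or medium: sodium phosphate/NaCl buffer pH 7.4 with TCEP, IgG, Thesit / Reagent: TMR-labelled reporter peptide T*-PRC34 bound in PDZ groove / Compound dosing: single point, 20 µM / Schedule: 1 h incubation at room temperature before polarization reading / Technique: fluorescence polarization (mP) / Benchmarks: unlabelled peptide, DMSO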
A number is an active result; n = inactive; x = not tested or not shown; + = active, no number.

SMILES	ARNT-TACC3 inh	CAL PDZ FP-1	CAL PDZ FP-2
C[C@@H]1CN([C@@H](C)CO)C(=O)c2cccc(NC(=O)Nc3ccccc3)c2O[C@H]1CN(C)Cc1ccc(C(=O)O)cc1	n	x	x
O=C(CCc1c[nH]c2ccccc12)NCCc1ccc(Cl)cc1	n	36.5	n
C=CCc1ccc(OCCn2nnc3ccccc32)c(OC)c1	n	94.9	n
COC(=O)c1sc(-c2ccc(Cl)cc2)cc1NC(=O)/C=C/C(=O)O	n	x	n
Cc1nccn1-c1ccc(C=O)cc1	n	120.5	n
Cc1ccc(Cn2ncc3c(NN)ncnc32)cc1	66	n	n
C[C@@H]1CN([C@H](C)CO)C(=O)c2cc(-c3cncnc3)cnc2O[C@H]1CN(C)C(=O)c1ccccc1F	+	x	x
COc1ccc(N2C(=O)CC(c3ccc(OC(C)C)cc3)C2=O)cc1 (stereo not drawn)	n	x	n
O=C(C[C@@H]1C=C[C@@H](NC(=O)C2CC2)[C@@H](CO)O1)Nc1ccccc1	n	x	x
CCc1ccc(CN(C)Cc2nc(COc3ccccc3)no2)nc1	n	49.2	n
CC(C)C#Cc1ccc2c(c1)O[C@@H](CN(C)C(=O)CC1CC1)[C@@H](C)CN([C@@H](C)CO)S2(=O)=O	n	x	x
COc1ccc(CCn2c(=S)[nH]c3ccc(N4CCOCC4)cc3c2=O)cc1OC	n	128	n
CCC(=O)N1C[C@H](C)[C@@H](OC)CN(C)C(=O)c2ccc(NC(=O)COC)cc2OC[C@H]1C	n	x	x
O=C(Nc1ccccc1F)N[C@@H]1CC[C@@H](CCNC(=O)C2CCOCC2)O[C@@H]1CO	n	x	x
Cn1cnc(S(=O)(=O)N[C@H]2C=C[C@H](CC(=O)N3CCN(c4ccccc4)CC3)O[C@H]2CO)c1	n	x	x
O=C(COC(=O)COc1ccc(Br)cc1)NCC1CCCO1 (stereo not drawn)	n	91	n
CCN(CC)C(=O)Cn1cc(C(=O)C(=O)N2CCc3ccccc32)c2ccccc21	n	46.1	n
O=C(Nc1cccc(NC(=O)c2cccc(Cl)c2)c1)c1cccnc1	x	35	n
O=C(C[C@@H]1C=C[C@@H](NC(=O)Nc2ccc(C(F)(F)F)cc2)[C@@H](CO)O1)NCCN1CCCC1	n	x	x
O=[N+]([O-])c1ccc(/C=N/NC2=NS(=O)(=O)c3ccccc32)cc1	n	n	n
O=C(Nc1cccc(S(=O)(=O)N2CCCCC2)c1)[C@@H]1CCCN1S(=O)(=O)c1ccccc1C(F)(F)F	n	n	n
COc1ccc(S(=O)(=O)Nc2ccc3c(c2)CC(=O)N([C@@H](C)CO)C[C@H](C)[C@H](CN(C)S(=O)(=O)c2ccc(Cl)cc2)O3)cc1	n	x	x
CN(C1=C(N2CCOCC2)C(=O)c2ccccc2C1=O)c1ccccc1	60	n	n
O=C(N1CCN(Cc2ccc3c(c2)OCO3)CC1)C(Cl)(Cl)Cl	n	n	n
Cc1cc(C(=O)Nc2cccc3c2O[C@H](CN(C)CC2CCCCC2)[C@@H](C)CN([C@H](C)CO)C3=O)n(C)n1	n	x	x
SMILES	ARNT-TACC3 inh	CAL PDZ FP-1	CAL PDZ FP-2
COc1ccc(N2CCN(c3cc(C)c4ccccc4n3)CC2)cc1	n	n	n
Cc1ccsc1C(=O)N/N=C/C=C/c1ccccc1[N+](=O)[O-]	n	79	n
COc1ccc(CN(C)C[C@@H]2OCCCC[C@H](C)Oc3ccc(NC(=O)Nc4ccc(C(F)(F)F)cc4)cc3C(=O)N([C@@H](C)CO)C[C@@H]2C)cc1	n	x	x
C[C@H]1CCCCO[C@H](CN(C)C(=O)Nc2ccc(F)cc2)[C@@H](C)CN([C@@H](C)CO)C(=O)c2cc(NS(=O)(=O)c3ccccc3)ccc2O1	n	x	x
CNS(=O)(=O)c1cccc(C(=O)OCC(=O)c2ccc[nH]2)c1	n	n	n
O=C(CN1CCCC1)N/N=C/c1c(O)ccc2ccccc12	58.9	n	n
Cc1nnsc1C(=O)N1CCN(c2ccc(F)cc2)CC1	n	36.8	n
CC(=O)c1ccc(NC(=O)c2noc3c2CCC3)cc1	n	68	x
CCC(=O)Nc1ccc2c(c1)C(=O)N(C)C[C@@H](OC)[C@@H](C)CN(C(=O)Cc1ccccn1)[C@@H](C)CO2	n	x	x
C[C@@H]1CN([C@H](C)CO)C(=O)c2cc(-c3ccccc3F)cnc2O[C@@H]1CN(C)C(=O)c1cnccn1	n	x	x
CC1C=NC(S(=O)(=O)N2CC[C@@H]3[C@H](CO)N(C)c4ccc(-c5ccccc5)cc4[C@@H]32)=N1 (stereo partly drawn)	n	x	x
Oc1ccccc1/C=N/NC(=S)NC1CC2C=CC1C2 (stereo not drawn)	64	n	n
CCOC(=O)C1=C(C)NC(=O)NC1c1cc(Br)c(O)c(OC)c1 (stereo not drawn)	n	n	x
CCOc1ccc(NC(=O)NCCN2CCN(c3cccc(C)c3C)CC2)cc1	n	n	n
Fc1ccc(NC(=S)NN=Cc2ccccc2Cl)cc1	n	n	n
Cc1ccc(-c2cc(C(=O)NC3CCCC3)no2)cc1	n	x	n
CCOc1ccc(CNC(=O)CCSCc2ccccc2F)cc1OC	n	n	n
CCc1ccc(C(=O)NNC(=O)c2c(CC)noc2C)cc1	n	60	n
C(=N\Nc1nc2ccccc2[nH]1)/c1cccc2cccnc12	60.7	x	n
O=C(C[C@@H]1CC[C@@H](NS(=O)(=O)c2cccc(F)c2)[C@@H](CO)O1)N1CCCCC1	n	x	x
CNC(=O)C[C@@H]1CC[C@H]2[C@H](COc3ccc(NC(=O)c4cc(F)cc(F)c4)cc3C(=O)N2C)O1	n	x	x
Cc1ccc(N2CC(c3nc4ccccc4n3C)CC2=O)cc1 (stereo not drawn)	n	31	n
CC(C)CNC(=O)C(=O)NCCCN1CCOCC1	n	n	n
CC(=O)c1cc(C(=O)N2CCc3c([nH]c4ccccc34)C2CC(C)C)[nH]n1 (stereo not drawn)	n	77.3	n
C[C@H](CO)N1C[C@H](C)[C@@H](CN(C)C(=O)c2ccccc2)OCCCC[C@H](C)Oc2ccc(NS(=O)(=O)c3cccs3)cc2C1=O	n	x	x
SMILES	ARNT-TACC3 inh	CAL PDZ FP-1	CAL PDZ FP-2
CC1CCN(CCC(=O)N/N=C/c2ccc([N+](=O)[O-])cc2)CC1	n	163	n
CCOC(=O)C1CCN(C(=O)C2CCN(C(=O)c3ccc([N+](=O)[O-])cc3)CC2)CC1	n	n	n
COc1ccc(NC(=O)N(C)C[C@H]2Oc3ccc(NC(=O)Cn4cnnn4)cc3CC(=O)N([C@H](C)CO)C[C@@H]2C)cc1	n	x	x
CCOc1ccc(C(=O)NCC(=O)Nc2ccc3c(c2)OCO3)cc1OCC	x	n	n
Nc1cccn2c(-c3ccc(Cl)cc3)cnc12	n	n	n
COc1ccc(NC(=O)CSCC(=O)NC2(C)CCS(=O)(=O)C2)cc1 (stereo not drawn)	n	n	n
O=C(NCCCN1CCOCC1)c1ccc(CS(=O)(=O)c2c(Cl)cccc2Cl)o1	n	x	n
O=C(Cn1nc2ccccc2n1)N/N=C/c1cc([N+](=O)[O-])ccc1O	x	n	n
CN(C)S(=O)(=O)c1ccc(NC(=S)NC(=O)C2CCC2)cc1	n	n	n
COc1cccc(C(NC(C)=O)c2ccc3cccnc3c2O)c1 (stereo not drawn)	100	n	n
C[C@@H]1CN([C@@H](C)CO)C(=O)c2cc(NC(=O)CCC(F)(F)F)ccc2O[C@@H]1CN(C)CC1CC1	n	x	x

Assay outcomes deposited in PubChem BioAssay by Broad Institute.
